Active and inactive are the calls of the source. No cut-off for these calls is given here.
Columns and labels:
[1] = Antioxidant activity against ABTS radical assessed as trolox equivalents by TEAC assay; format: functional
Outline: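 ABTS radical cation diluted in PBS pH 7.4 to A734 0.70, equilibrated at 30 °C, then added to sample solutions in MeOH at 0.3, 0.5, 1 and 1.5 concentration. Inhibition of A734 versus MeOH blank, run in triplicate, plotted against concentration alongside Trolox standard. TEAC = Trolox concentration equivalent in capacity to 1 mM compound.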

PC-3 [2] = experiment: Cytotoxicity against human PC3 cells; format: cell-based
PC-3 [3] = experiment: Antioxidant activity in human PC3 cells assessed as decrease in t-BuOOH-induced ROS elevation at 1 to 10 uM incubated for 24 hrs prior to t-BuOOH-challenge measured after 30 mins by dichlorofluorescein-based flow cytometric analysis; format: functional, cell-based
Outline: (§1)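 PC3 cells grown in DMEM with 2 mM L-glutamine, 10% heat-inactivated FBS and 1% pen/strep at 37 °C, then exposed to compound for 24 h. Exposed to 300 μM t-BuOOH for 30 min at 37 °C, washed, resuspended at 2 × 10^5 cells/ml in HBSS with 10 μM DCFH-DA for 20 min at 37 °C. DCF read by flow cytometry (FL1-H). Mean ± SEM of three experiments in triplicate; ANOVA with Bonferroni.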

PC-3 [4] = experiment: Antioxidant activity in human PC3 cells assessed as decrease in t-BuOOH-induced ROS elevation at 10 uM incubated for 24 hrs prior to t-BuOOH-challenge measured after 30 mins by dichlorofluorescein-based flow cytometric analysis; format: functional, cell-based; outline: as §1

| SMILES | Activity [1] [mM] | Activity (PC-3 [2]) | Activity (PC-3 [3]) | Activity (PC-3 [4]) |
| --- | --- | --- | --- | --- |
| O=c1c(O[C@@H]2O[C@H](CO)[C@@H](O)[C@H](O)[C@H]2O)c(-c2ccc(O)cc2)oc2cc(O)cc(O)c12 | 1.18 | – | – | – |
| COc1c2cc(O)cc(O[C@@H]3O[C@H](CO)[C@@H](O)[C@H](O)[C@H]3O)c2c(O)c2c(=O)oc(C)cc12 | 0.898 | Non-toxic | inactive | – |
| COc1c(O)cc2oc(-c3ccc(O)cc3)c(O[C@@H]3O[C@H](CO[C@@H]4O[C@@H](C)[C@H](O)[C@@H](O)[C@H]4OC(C)=O)[C@@H](O)[C@H](O)[C@H]3O)c(=O)c2c1O | 1 | Non-toxic | inactive | – |
| COc1c(O)cc2oc(-c3ccc(O)c(O)c3)c(O[C@@H]3O[C@H](CO[C@@H]4O[C@@H](C)[C@H](O)[C@@H](O)[C@H]4O)[C@@H](O)[C@H](O)[C@H]3O)c(=O)c2c1O | 2.02 | Non-toxic | – | Active |
| COc1c(O)cc2oc(-c3ccc(O)c(O)c3)c(O[C@@H]3O[C@H](CO)[C@@H](O)[C@H](O)[C@H]3O)c(=O)c2c1O | 0.525 | Non-toxic | inactive | – |
| COc1cc(O[C@H]2O[C@H](CO[C@@H]3O[C@H](CO)[C@@H](O)[C@@H](O)[C@H]3O)[C@@H](O)[C@H](O)[C@H]2O)c2c(O)c3c(=O)oc(C)cc3c(OC)c2c1 | 0.57 | Non-toxic | inactive | – |
| COc1c(O)cc2oc(-c3ccc(O)cc3)c(O[C@@H]3O[C@H](CO)[C@@H](O)[C@H](O)[C@H]3O)c(=O)c2c1O | 1.27 | Non-toxic | inactive | – |
| COc1c(O)cc2oc(-c3ccc(O)cc3)c(O[C@@H]3O[C@H](CO)[C@@H](O)[C@H](O)[C@H]3O[C@@H]3O[C@@H](C)[C@H](O)[C@@H](O)[C@H]3O)c(=O)c2c1O | 1.53 | Non-toxic | inactive | – |
| COc1c(O)cc2oc(-c3ccc(O)cc3)c(O[C@@H]3O[C@H](CO[C@@H]4O[C@@H](C)[C@H](O)[C@@H](OC(C)=O)[C@H]4OC(C)=O)[C@@H](O)[C@H](O)[C@H]3O)c(=O)c2c1O | 1.4 | Non-toxic | inactive | – |
| COc1cc(O[C@H]2O[C@H](CO[C@H]3O[C@H](CO)[C@@H](O)[C@H](O)[C@H]3O)[C@@H](O)[C@H](O)[C@H]2O)c2c(O)c3c(=O)oc(C)cc3c(OC)c2c1 | 0.706 | Non-toxic | inactive | – |
| COc1c(O)cc2oc(-c3ccc(O)cc3)c(O[C@@H]3O[C@H](CO[C@@H]4O[C@@H](C)[C@H](O)[C@@H](O)[C@H]4O)[C@@H](O)[C@H](O)[C@H]3O)c(=O)c2c1O | 2.06 | Non-toxic | – | Active |
| O=c1c(O[C@@H]2O[C@H](CO)[C@@H](O)[C@H](O)[C@H]2O)c(-c2ccc(O)c(O)c2)oc2cc(O)cc(O)c12 | 1.78 | – | – | – |
| O=c1c(O)c(-c2ccc(O)c(O)c2)oc2cc(O)cc(O)c12 | 1.87 | – | – | – |
| COc1c(O)cc2oc(-c3ccc(O)c(O)c3)c(O[C@@H]3O[C@H](CO[C@@H]4O[C@@H](C)[C@H](O)[C@@H](O)[C@H]4OC(C)=O)[C@@H](O)[C@H](O)[C@H]3O)c(=O)c2c1O | 1.37 | Non-toxic | inactive | – |
| COc1c(O)cc2oc(-c3ccc(O)c(O)c3)c(O[C@@H]3O[C@H](CO[C@@H]4O[C@@H](C)[C@H](OC(C)=O)[C@@H](O)[C@H]4O)[C@@H](O)[C@H](O)[C@H]3O)c(=O)c2c1O | 2.16 | Non-toxic | – | Active |
| COc1c(O)cc2oc(-c3ccc(O)c(O)c3)c(O[C@@H]3O[C@H](CO[C@@H]4O[C@@H](C)[C@H](OC(C)=O)[C@@H](O)[C@H]4OC(C)=O)[C@@H](O)[C@H](O)[C@H]3O)c(=O)c2c1O | 1.21 | Non-toxic | inactive | – |
| COc1c(O)cc2oc(-c3ccc(O)cc3)c(O[C@@H]3O[C@H](COC(=O)/C=C/c4ccc(O)cc4)[C@@H](O)[C@H](O)[C@H]3O)c(=O)c2c1O | 1.28 | Non-toxic | inactive | – |
| COc1cc2oc(-c3ccc(O)c(O)c3)c(O[C@@H]3O[C@H](CO[C@@H]4O[C@@H](C)[C@H](O)[C@@H](O)[C@H]4O)[C@@H](O)[C@H](O)[C@H]3O)c(=O)c2c(O)c1O | 1.54 | Non-toxic | inactive | – |
| COc1c(O)cc2oc(-c3ccc(O)cc3)c(O[C@@H]3O[C@H](CO[C@@H]4O[C@@H](C)[C@H](OC(C)=O)[C@@H](O)[C@H]4O)[C@@H](O)[C@H](O)[C@H]3O)c(=O)c2c1O | 0.968 | Non-toxic | inactive | – |
| COc1c(O)cc2oc(-c3ccc(O)cc3)c(O[C@@H]3O[C@H](COC(=O)[C@H]4[C@H](c5ccc(O)cc5)[C@H](C(=O)OC[C@H]5O[C@@H](Oc6c(-c7ccc(O)cc7)oc7cc(O)c(OC)c(O)c7c6=O)[C@H](O)[C@@H](O)[C@@H]5O)[C@H]4c4ccc(O)cc4)[C@@H](O)[C@H](O)[C@H]3O)c(=O)c2c1O [GENICULATIN] | 0.738 | Non-toxic | inactive | – |
| COc1cc(/C=C/C(=O)OC[C@H]2O[C@@H](Oc3c(-c4ccc(O)cc4)oc4cc(O)c(OC)c(O)c4c3=O)[C@H](O)[C@@H](O)[C@@H]2O)ccc1O | 0.984 | Non-toxic | inactive | – |
| COc1c2cc(O)cc(O[C@@H]3O[C@H](CO[C@@H]4O[C@H](CO)[C@@H](O)[C@H](O)[C@H]4O)[C@@H](O)[C@H](O)[C@H]3O)c2c(O)c2c(=O)oc(C)cc12 | 1.04 | Non-toxic | inactive | – |

— ChEMBL document CHEMBL2034822, “HPLC-ESIMS(n) profiling, isolation, structural elucidation, and evaluation of the antioxidant potential of phenolics from Paepalanthus geniculatus” (J Nat Prod, 2012)
